From ChEMBL document CHEMBL5338714, “Design, synthesis and biological evaluation of biphenyl-benzamides as potent FtsZ inhibitors” (Eur J Med Chem, 2022)
In brackets after ≈: the same amount, converted by molar mass. Activity calls are given as the source filed them. The calls are words filed in the database; no cut-off is given here.

Experiments:
[1] = Metabolic stability in human liver microsomes assessed as compound remaining preincubated for 5 mins followed by NADPH addition measured immediately by LC/MS analysis; format: ADME, Microsome; settings: read-out: Stability
Outline: (§1)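 Liver microsomes (final protein 0.75 mg/mL) with compound in 100 mM phosphate buffer pH 7.4, preincubated 5 min at 37 °C. Reaction started with NADPH regeneration system, stopped at 5, 15, 30 and 45 min with acetonitrile containing internal standard. Percent remaining measured by LC/MS, with ketanserin as reference; variation given as RSD of area ratio.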

[2] = Metabolic stability in mouse liver microsomes assessed as compound remaining preincubated for 5 mins followed by NADPH addition measured after 15 mins by LC/MS analysis; format: ADME, Microsome; settings: time 20 min, read-out: Stability; outline: as §1
[3] = Metabolic stability in rat liver microsomes assessed as compound remaining preincubated for 5 mins followed by NADPH addition measured after 30 mins by LC/MS analysis; format: ADME, Microsome; settings: time 35 min, read-out: Stability; outline: as §1
[4] = Metabolic stability in rat liver microsomes assessed as compound remaining preincubated for 5 mins followed by NADPH addition measured after 5 mins by LC/MS analysis; format: ADME, Microsome; settings: time 10 min, read-out: Stability; outline: as §1
Bacillus subtilis [5] = assay: Induction of morphological changes in Bacillus subtilis ATCC9372 assessed as increase in cell length at MIC incubated for 3 hrs by microscopic analysis (reference value: 10 um); format: functional
[6] = Bioavailability in ICR mouse at 5 mg/kg, po measured for 0.25 to 24 hrs by LC-MS/MS analysis; format: ADME, organism-based; settings: in vivo, time 0.25-24 hrs
Outline: (§2)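 Male ICR mice dosed orally with a solution of 5% DMSO, 4% ethanol, 5% Cremophor EL and 86% water. Blood collected at 15, 30 min, 1, 2, 4, 6, 8 and 24 h; plasma stored at -20 °C. Plasma levels measured by LC-MS/MS; parameters by non-compartmental analysis, with bioavailability relative to the 1 mg/kg iv dose.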

Staphylococcus aureus [7] = assay: Antibacterial activity against Staphylococcus aureus ATCC25923 assessed as reduction in bacterial count at 4 times MIC measured for 3 hrs by time kill curve assay; format: functional, organism-based
Outline: (§3)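 Time-kill: log-phase cultures diluted to about 10^6 CFU/mL in MHB with compound at 1×, 2×, 4× or 8× MIC (vancomycin at 2× MIC), shaken at 37 °C. Samples taken at 3, 6, 12 and 24 h, serially diluted and plated on LB agar. Colonies counted after 24 h at 37 °C; detection limit 10^3 CFU/mL.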

Bacillus subtilis [8] = assay: Selectivity ratio of MBC for Bacillus subtilis ATCC9372 to MIC for Bacillus subtilis ATCC9372; format: functional
Outline: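 After 24 h of broth microdilution, 5 µL from clear wells plated on LB agar and incubated aerobically for 24 h at 37 °C. MBC is the lowest concentration with no colonies. Ratio is MBC over MIC, with ≤4 taken as bactericidal and >4 as bacteriostatic.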

Staphylococcus aureus [9] = assay: Bactericidal activity against Staphylococcus aureus ATCC25923 incubated for 24 hrs by broth microdilution method; format: functional
Outline: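 MBC from the broth microdilution plates (MHB, 2-fold dilutions). After 24 h, 5 µL aliquots from clear wells were plated on LB agar and incubated aerobically 24 h at 37 °C, then colonies counted. MBC = lowest concentration with no colonies.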

[10] = Metabolic stability in rat liver microsomes assessed as compound remaining preincubated for 5 mins followed by NADPH addition measured after 15 mins by LC/MS analysis; format: ADME, Microsome; settings: time 20 min, read-out: Stability; outline: as §1
Staphylococcus aureus [11] = assay: Antibacterial activity against Staphylococcus aureus ATCC25923 assessed as bacterial growth inhibition incubated for 18 hrs by CLSI based broth microdilution method; format: functional
Outline: (§4)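 CLSI broth microdilution. Log-phase bacteria in Mueller Hinton broth added to 2-fold serial dilutions spanning 128 to 0.25 or 2 to 0.004 µg/mL. Incubated aerobically for 18 h at 37 °C, then OD600 read. MIC is the lowest concentration giving ≥90% growth inhibition; three independent assays.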

[12] = Metabolic stability in mouse liver microsomes assessed as intrinsic clearance preincubated for 5 mins followed by NADPH addition measured upto 45 mins by LC/MS analysis; format: ADME, Microsome; settings: time < 50 min, read-out: CLH
Outline: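 Liver microsomes at 0.75 mg/mL final protein, with test article and NADPH regeneration system (6 mM) in 100 mM phosphate buffer, pH 7.4. Preincubated 5 min at 37 °C, then started with NADPH. Quenched with acetonitrile containing internal standard at 5, 15, 30 and 45 min, centrifuged, and percent remaining measured by LC/MS. Ketanserin served as reference.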

Bacillus subtilis [13] = assay: Antibacterial activity against Bacillus subtilis BS01 assessed as bacterial growth inhibition incubated for 18 hrs by CLSI based broth microdilution method; format: functional; outline: as §4
[14] = Selectivity index, ratio of CC50 for African green monkey Vero cells to MIC for Bacillus subtilis ATCC9372; format: toxicity, cell-based; settings: read-out: Selectivity Index
Outline: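 CC50 in Vero cells (72 h Alamar blue) divided by broth microdilution MIC against B. subtilis ATCC9372.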

[15] = Half life in ICR mouse at 1 mg/kg, iv measured for 0.08 to 24 hrs by LC-MS/MS analysis; format: ADME, organism-based; settings: in vivo, time 0.08-24 hrs
Outline: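 Male ICR mice, single intravenous dose formulated in 5% DMSO, 4% ethanol, 5% Cremophor EL, 86% water. Blood sampled at 5, 15, 30 min, 1, 2, 4, 8 and 24 h; plasma stored at -20 °C. Compound quantified by LC-MS/MS, with parameters from non-compartmental analysis.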

Staphylococcus aureus [16] = assay: Antibacterial activity against Staphylococcus aureus ATCC29213 assessed as bacterial growth inhibition incubated for 18 hrs by CLSI based broth microdilution method; format: functional; outline: as §4
[17] = target: T1, Cell division protein FtsZ (Staphylococcus aureus) (UniProt P0A031); assay: Inhibition of recombinant Staphylococcus aureus FtsZ assessed as FtsZ polymerization at 10 ug/ml in presence of GTP by absorbance based turbidity assay; settings: dose 10.0 µg/ml
T1 sequence (whole entry): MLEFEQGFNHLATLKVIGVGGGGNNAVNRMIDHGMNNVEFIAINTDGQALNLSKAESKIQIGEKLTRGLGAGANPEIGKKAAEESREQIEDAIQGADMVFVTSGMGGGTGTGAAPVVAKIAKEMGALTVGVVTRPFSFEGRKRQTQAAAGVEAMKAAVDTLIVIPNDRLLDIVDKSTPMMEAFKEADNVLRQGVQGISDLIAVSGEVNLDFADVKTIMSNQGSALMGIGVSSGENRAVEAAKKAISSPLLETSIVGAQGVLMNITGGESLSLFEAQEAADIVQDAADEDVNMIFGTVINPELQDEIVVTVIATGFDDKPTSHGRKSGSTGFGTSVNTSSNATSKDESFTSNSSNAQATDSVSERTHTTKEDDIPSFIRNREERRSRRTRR
Outline: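 Recombinant S. aureus FtsZ (12 µM) with 1 mM GTP and compound in 50 mM Hepes, 50 mM KCl, 5 mM MgCl2. Polymerization followed continuously at 25 °C as light scattering (A340).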

[18] = Tmax in ICR mouse at 5 mg/kg, po measured for 0.25 to 24 hrs by LC-MS/MS analysis; format: ADME, organism-based; settings: in vivo, time 0.25-24 hrs; outline: as §2
Bacillus subtilis [19] = assay: Antibacterial activity against Bacillus subtilis ATCC9372 assessed as reduction in bacterial count at 2 times MIC measured for 3 hrs by time kill curve assay; format: functional, organism-based; outline: as §3
Escherichia coli = assay: Antibacterial activity against Escherichia coli 25922 assessed as bacterial growth inhibition incubated for 18 hrs by CLSI based broth microdilution method; format: functional; outline: as §4

Cc1cc(Cl)ccc1-c1cccc(COc2ccc(F)c(C(N)=O)c2F)c1
remaining at 0 min [1]: 100%
remaining at 0.25 h [2]: 11.9%
remaining at 0.5 h [3]: 19.1%
remaining at 5 min [4]: 73.7%
Activity (Bacillus subtilis [5]): >60 um
bioavailability [6]: 61.2%
Activity (Staphylococcus aureus [7]): Active
Selectivity ratio (Bacillus subtilis [8]): 4
MBC (Staphylococcus aureus [9]): 0.25 µg/mL (≈ 0.645 µM)
remaining at 0.25 h [10]: 39%
MIC (Staphylococcus aureus [11]): 0.125 µg/mL (≈ 0.322 µM)
CLint scaled [12]: 1070 mL/min/kg
MIC (Bacillus subtilis [13]): 0.016 µg/mL (≈ 0.0413 µM)
selectivity ratio [14]: > 645
t1/2 [15]: 16.8 min
MIC (Staphylococcus aureus [16]): 0.25 µg/mL (≈ 0.645 µM)
inhibition [17]: Active
Tmax [18]: 30 min
Activity (Bacillus subtilis [19]): Active
MIC (Escherichia coli): > 128 µg/mL
